Assay results from different studies.
Target: Testis-specific serine/threonine-protein kinase 3 (TSSK3, Homo sapiens, UniProt Q96PN8)
Residues used in one study (Q96PN8 1-268): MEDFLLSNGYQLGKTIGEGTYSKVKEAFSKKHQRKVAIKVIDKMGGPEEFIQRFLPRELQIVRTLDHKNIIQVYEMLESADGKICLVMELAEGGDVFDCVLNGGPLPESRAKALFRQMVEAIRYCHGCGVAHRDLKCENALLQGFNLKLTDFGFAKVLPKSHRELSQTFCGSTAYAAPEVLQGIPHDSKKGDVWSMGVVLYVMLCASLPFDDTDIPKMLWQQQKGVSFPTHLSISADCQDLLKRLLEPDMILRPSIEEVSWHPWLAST

C=CC(=O)N1CCC(C(=O)NCC(=O)N2CCN(c3nc(-c4cnc(N)nc4C(F)F)nc(N4CCOCC4)n3)CC2)CC1  remaining binding (binding; competition with immobilised ligand; 1 µM): 100%
O=C(Nc1cnc(Oc2ccc(F)cc2)nc1)N1CCc2ncccc2[C@@H]1c1ccc(F)cc1  remaining binding (cell-free assay; competition with immobilised ligand; 1 µM): 86%
c1cnn2ncc(-c3ccnc(N4CCC45COC5)n3)c2c1  remaining binding (binding; 1 µM): 98%
O=C(c1ccc(Nc2ncc(Cl)c(-c3ccc(Cl)s3)n2)cc1)N1CCC(N2CCCC2)CC1  remaining binding (binding; competition with immobilised ligand; 1 µM): 100%
C[C@H](c1ccc(F)cc1)N(Cc1cccc(C(=O)O)c1)C(=O)c1cnc2ccccc2c1  remaining binding (cell-free assay; competition with immobilised ligand; 1 µM): 64%
O=C(NCCCN1CCOCC1)c1ccc(Nc2ncc(Cl)c(-c3ccc(Cl)s3)n2)cc1  remaining binding (binding; competition with immobilised ligand; 1 µM): 100%
Nc1c(C(=O)NCc2ccc(C(=O)NCCCC3CCCCC3)cc2)cnn1-c1ccccc1  remaining binding (cell-free assay; competition with immobilised ligand; 0.1 µM): 100%
N[C@@H]1CCN(c2nccc(-c3cnn4ncccc34)n2)C1  remaining binding (binding; 1 µM): 100%
COc1cc(-c2cn(C3CCc4c(F)cccc4N(CC(F)(F)F)C3=O)nn2)ccc1-n1cnc(C)c1 (centres unmarked)  remaining binding (cell-free assay; competition with immobilised ligand; 1 µM): 97%
O=C(NCCCN1CCOCC1)c1ccc(Nc2nccc(-c3cc4ccccc4s3)n2)cc1  remaining binding (binding; competition with immobilised ligand; 1 µM): 79%
C[C@H]1CCN(c2nccc(-c3cnn4ncccc34)n2)C1  remaining binding (binding; 1 µM): 92%
COc1cnc(Nc2cccc(S(N)(=O)=O)c2)nc1N1CCN(c2ccccc2)C(=O)C1  remaining binding (binding; competition with immobilised ligand; 1 µM): 90%
O=C(Nc1c[nH]nc1C(=O)NC1CCNCC1)c1cc(F)cc(F)c1  remaining binding (binding; competition with immobilised ligand; 1 µM): 100%
COc1ccnn2ncc(-c3ccnc(N(C)C)n3)c12  remaining binding (binding; 1 µM): 100%
Cc1c(NC(=O)c2cc(C(N)=O)nc3cc(F)ccc23)c(C(F)(F)F)nn1Cc1ccc(C(C)(C)C)cc1  remaining binding (cell-free assay; competition with immobilised ligand; 1 µM): 100%
c1cncc(-c2cccc(Nc3nccc(NC4CCCCC4)n3)c2)c1  remaining binding (binding; competition with immobilised ligand; 10 µM): 86%
CN(c1nccc(-c2cnn3ncccc23)n1)C1CC1  remaining binding (binding; 1 µM): 99%
CCCCN(CCCC)C(=O)CN1C[C@H](c2cc(OC)c3c(c2)OCO3)[C@@H](C(=O)O)[C@@H]1CC(C)(C)CCC  remaining binding (cell-free assay; competition with immobilised ligand; 1 µM): 100%
COc1ncc2cc3ccccc3nc2c1C#N  remaining binding (cell-free assay; competition with immobilised ligand; 5 µM): 90%
CN(CCCC(F)(F)F)c1nccc(-c2cnn3ncccc23)n1  remaining binding (binding; 1 µM): 85%
